Compound activity from PubChem BioAssay.
KCNK9 block: human KCNK9 channel inhibition; Q9NPC2; HEK293 KCNK9, FluxOR thallium flux fluorescence; active compounds read low; B-score at 10 µM; 310,000 tested, 1.2% active;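 active means ratio B-score over 3 SD below the library mean, with starting fluorescence within 5 SD of its mean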;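 further: negative B-score means less thallium flux so channel inhibition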
KCNQ1 pot: potentiates or activates the human KCNQ1 potassium channel; 310,000 tested, 0.35% active; CHO-K1 KCNQ1, thallium flux FluxOR fluorescence; active compounds read high; AID 2648; B-score at 10 µM; P51787;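 active means fluorescence ratio B-score, a plate-corrected score, at least three library SD, with initial intensity B-score within 5 SD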
Target sequence (P51787 whole entry, looked up): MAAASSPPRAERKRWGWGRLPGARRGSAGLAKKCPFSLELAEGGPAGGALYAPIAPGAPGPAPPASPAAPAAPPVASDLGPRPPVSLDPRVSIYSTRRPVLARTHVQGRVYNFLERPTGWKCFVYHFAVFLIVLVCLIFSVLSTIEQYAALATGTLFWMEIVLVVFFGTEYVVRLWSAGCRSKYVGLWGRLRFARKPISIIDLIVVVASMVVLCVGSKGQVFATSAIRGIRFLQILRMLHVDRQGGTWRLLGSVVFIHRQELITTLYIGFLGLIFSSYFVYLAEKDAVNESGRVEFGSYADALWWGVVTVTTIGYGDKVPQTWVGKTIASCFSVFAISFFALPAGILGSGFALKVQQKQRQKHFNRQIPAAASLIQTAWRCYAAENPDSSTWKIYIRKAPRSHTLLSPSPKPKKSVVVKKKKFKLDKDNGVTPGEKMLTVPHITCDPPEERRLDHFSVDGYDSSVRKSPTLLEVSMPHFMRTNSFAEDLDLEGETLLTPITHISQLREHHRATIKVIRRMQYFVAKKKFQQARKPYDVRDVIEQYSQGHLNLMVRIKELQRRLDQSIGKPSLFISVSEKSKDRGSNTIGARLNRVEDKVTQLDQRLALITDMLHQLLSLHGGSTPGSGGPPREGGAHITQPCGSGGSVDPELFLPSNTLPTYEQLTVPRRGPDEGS
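Doses: Single concentration per compound, DMSO matched to controls | Test system: KCNQ1-transfected CHO-K1 cells | Timing: 90 min dye loading and 20 min compound exposure, both at room temperature | Measured by: Kinetic FluxOR thallium fluorescence, 10-s 1-Hz baseline, 110-s post-stimulus read | Medium: Assay buffer with matched DMSO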
KCC2 mod: modulators of human KCC2 chloride dependent transport; KCC2 cells, thallium flux FluoZin-2 fluorescence; AID 1456; Q9H2X9; 190,000 tested, 2.2% active; B-score of Tl+ flux slope (higher = more flux/activation; lower = inhibition) at 10 µM;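 active means thallium flux slope and its plate-corrected score both differing from the plate sample mean at a set confidence after two filtering rounds, in either direction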;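 further: slope of fluorescence scaled to starting intensity during 10 to 20 s after thallium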
KCNQ1 block: human KCNQ1 channel inhibition; AID 2642; 310,000 tested, 1.3% active; B-score at 10 µM; P51787; CHO-K1 KCNQ1, FluxOR thallium flux fluorescence; active compounds read high;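 active means compounds whose thallium flux B-score, printed positive for inhibition, exceeds three library SD while starting fluorescence stays within three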;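 further: channel opened by potassium depolarization with thallium stimulus after 20 min compound exposure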
hERG protect: hERG (human) protection from proarrhythmic block; 310,000 tested, 0.51% active; AID 1511; CHO-hERG, FluxOR thallium flux, dofetilide IC70 present; Q12809; activation (rescue from dofetilide block), less the hit threshold, % at 10 µM;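 active means activation above the mean of controls blocked by dofetilide plus 5 SD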;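 further: thallium influx through hERG after potassium depolarization seen as dye fluorescence rise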
KCNK3 inh: human KCNK3 channel inhibition, primary screen; 340,000 tested, 0.84% active; CHO-KCNK3 thallium flux, FluxOR fluorescence; active compounds read low; O14649; B-score at 10 µM;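 active means B-score under library mean minus 4 SD, starting fluorescence ratio at most library mean plus 5 SD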;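 further: more negative B-score means stronger inhibition of thallium flux through KCNK3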
KCNK3 confirm: human KCNK3 channel inhibition, confirmation assay. AID 651638. CHO-KCNK3 thallium flux, FluxOR fluorescence; 0% buffer, 100% carvedilol maximal block. shares compounds with KCNK3 inh. 2,400 tested, 99% active. ratio percent of control, % at 10 µM;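 active means ratio percent of control, averaged over triplicates, above buffer control mean plus 5 SD, cut at about 64% in these data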;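 further: ratio is the fluorescence rise from min to max over baseline after thallium stimulus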
KCNK3 uninduced: counter-screen for KCNK3 inhibitors: effect in non-induced cells | non-induced KCNK3 parental cells, FluxOR thallium flux; active compounds read low | thallium flux ratio (lower = more inhibition) at 10 µM | shares compounds with KCNK3 inh | 2,400 tested, 40% active;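 active means thallium flux ratio, averaged over three wells, more than 5 SD below the buffer control mean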;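 further: host cells are CHO cells without KCNK3 induction; ratio is peak minus trough fluorescence over baseline then normalized to buffer controls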
* marks the source's active call; other numbers are inactive results; i = inactive; . = not tested or not shown. In the library only some 4.1% were active in any assay of this set; here they are far more common.

SMILES | KCNK9 block | KCNQ1 pot | KCC2 mod | KCNQ1 block | hERG protect | KCNK3 inh | KCNK3 confirm | KCNK3 uninduced
O=C(CN1CCN(c2nc(-c3ccccc3)cs2)CC1)NNC(=O)c1ccc(Br)cc1 | i | i | 0.13 | i | -3 | i | . | .
CCCCn1c(N)c(N(CC(C)C)C(=O)CCCc2nc3ccccc3s2)c(=O)[nH]c1=O | i | i | . | i | -25 | i | . | .
Brc1ccc(-c2noc(COc3ccc4ccccc4c3)n2)o1 | i | i | 0.17 | i | -12 | -9.1* | 102* | i
Cc1ccc(SCC(=O)N2CCN(S(=O)(=O)c3cccs3)CC2)cc1 | . | . | . | . | . | i | . | .
Cc1ccc(SCCNC(=S)Nc2ccccc2)cc1 | i | i | -0.037 | i | -14 | i | . | .
CC[C@]12C(=O)N(C)C[C@H]([C@@H]3C(=O)N(Cc4ccccc4)C(=O)[C@@H]31)N2C(=O)c1ccc(Br)cc1 | . | . | . | . | . | i | . | .
CCOP(=O)(OCC)c1nc(-c2ccc(Br)cc2)oc1N1CCCCC1 | i | i | . | i | -3 | -10* | 102* | i
CC(C)(C)c1ccc(OCC(=O)N/N=C/C2CC=CCC2)cc1 (stereo not drawn) | -7.2* | i | 1 | i | -5 | -10* | 96* | i
N#CC1=C(N)Oc2cc(Nc3ccccc3)ccc2C1c1ccncc1 (stereo not drawn) | -6.8* | i | . | i | -13 | -8.8* | 106* | i
Fc1ccc(C(c2nnnn2Cc2cccs2)N2CCN(c3ccccc3)CC2)cc1 (stereo not drawn) | -7.4* | i | -1.9 | i | -11 | -10* | 102* | i
Cc1cc(NC(=O)CSc2nc3c([nH]c4ccccc43)c(=O)n2-c2cccc(C(F)(F)F)c2)no1 | i | i | -2 | i | -7 | -11* | 92* | i
O=C(COc1ncnc2sccc12)NC1CCCCC1 | . | . | . | . | . | i | . | .
O=C1/C(=C/c2cccnc2)Sc2ccccc21 | i | i | 0.39 | i | -6 | -9.6* | 102* | i
O=c1c2ccccc2nc(SCc2nc3ccccc3s2)n1Cc1ccco1 | i | i | 0.7 | i | -5 | -12* | 127* | 0.15*
CN(C)CCN[C@H]1CCC2C3CC=C4C[C@@H](O)CC[C@]4(C)C3CC[C@@]21C (stereo partly drawn) | . | . | . | . | . | i | . | .
CCOC(=O)C1CCN(C(=O)Nc2cc(Cl)cc(Cl)c2)CC1 | i | i | -4.6 | i | -3 | -9.9* | 111* | i
CC(NC(=O)CCn1c(=S)[nH]c2ccsc2c1=O)c1ccccc1 (stereo not drawn) | i | i | -2.2 | i | -12 | i | . | .
CCc1cccc(NC(=O)c2cccc3c2C(=O)N(C2CCCCC2)C3)c1 | i | i | . | i | -8 | -8.7* | 78* | i
CN(C)S(=O)(=O)c1ccc(S(=O)(=O)NCc2cccs2)cc1 | i | i | . | i | -13 | i | . | .
O=C(CN(C(=O)c1csnn1)c1ccc2c(c1)OCCO2)NCc1ccccc1 | i | i | . | i | -2 | i | . | .
COc1cccc(NC(=O)Cn2c3ccc(F)cc3c3nc4n(c(=O)c32)CCCS4)c1 | i | i | . | i | -7 | i | . | .
CC(=O)N1c2ccc(S(=O)(=O)N3CCCCC3)cc2CC1C(=O)Nc1ccc(F)cc1C (stereo not drawn) | i | i | . | i | -9 | -10* | 91* | i
CC1CN(CC(=O)Nc2nc3ccccc3s2)CC(C)O1 (stereo not drawn) | i | i | . | i | -4 | i | . | .
CC(=O)c1cc(C(=O)Nc2ccc3ccccc3c2)c(C)o1 | i | i | . | i | -4 | -11* | 53* | i
COc1ccc(NC(=O)CSc2nnc(-c3cccs3)n2N)c(OC)c1 | i | i | . | i | -5 | i | . | .
SMILES | KCNK9 block | KCNQ1 pot | KCC2 mod | KCNQ1 block | hERG protect | KCNK3 inh | KCNK3 confirm | KCNK3 uninduced
CCC(C)n1c(SCC(=O)Nc2cc(C)on2)nc2ccccc2c1=O (stereo not drawn) | i | i | 1.1 | i | -5 | i | . | .
CCOC(=O)c1c(C)[nH]c(C)c1C(=O)COC(=O)[C@@H](NC(=O)c1ccccc1OCC)C(C)C | i | i | -1.4 | i | -13 | -9.1* | 104* | i
CCOC(=O)c1cc2sccc2n1CC(=O)c1ccc2c(c1)OCCO2 | i | i | -1.2 | i | -5 | -9.5* | 89* | i
O=C(Nc1cccc(N=Cc2cc(Br)cc(Br)c2O)c1)c1ccco1 | i | i | -3 | i | -3 | i | . | .
COCCn1c(SCc2cccc(F)c2)nc2cc(C(=O)OC)ccc2c1=O | i | i | . | i | -4 | -9* | 107* | i
Cc1c(NC(=O)C(C)C)cccc1-c1nc2ncccc2o1 | i | i | . | i | -3 | i | . | .
O=C(NN=C1c2ccccc2-c2ccccc21)c1ccccc1 | i | i | . | i | -2 | i | . | .
COc1ccccc1NC(=O)Nc1nn(C)c2cccc(N(C)C)c12 | i | i | -1.8 | i | -4 | -9.3* | 92* | i
Cc1cccc(CSC(=N)N)c1 | i | i | 1 | i | -11 | i | . | .
CCc1ccc2c(CN3CCc4ccccc43)cc(=O)oc2c1 | i | i | -0.03 | i | -8 | -13* | 83* | i
COc1ccc(NC(=O)c2ccc(C)cc2)c[n+]1[O-] | i | i | . | i | -10 | i | . | .
COc1ccc(S(=O)(=O)Nc2ccccc2N2CCOCC2)cc1OC | . | . | . | . | . | i | . | .
CN(Cc1cccc2cnccc12)C(=O)c1cc(COc2ccc(F)cc2F)on1 | i | i | . | i | -12 | i | . | .
CC1CCc2ccccc2N1C(=O)c1cccs1 (stereo not drawn) | i | i | -0.46 | i | -11 | -8.9* | 69* | i
COCn1c(COc2ccc3ccccc3c2)nc2ccccc21 | i | i | -2 | i | -8 | -8.8* | 95* | i
COc1ccc(O)c(C(=O)C2c3ccccc3C(=O)N2c2ccc(C)cc2)c1 (stereo not drawn) | i | i | 0 | i | -9 | -11* | 133* | 0.14*
